This is one part of a sample in which hits are shown more often than they occur.
Lmaj promast: Leishmania major promastigote growth inhibition; Leishmania major promastigotes, resazurin fluorescence viability; inhibition, % at 10 µM; 9% of 200,000 active; AID 1063;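 further: promastigotes grown with compound for 44 hours at 28 °C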
G6PDH counter: inhibits Leuconostoc G6PDH, flagging false hits in G6PDH-based assays. inhibition, % at 5 µM. 0.12% of 200,000 active. AID 1020. Purified L. mesenteroides G6PDH, diaphorase/resazurin coupled fluorescence, 45 min
Diaphorase act: counter-screen for diaphorase-based assays: diaphorase activators and chemical reducers; Diaphorase/resazurin coupled assay, resorufin fluorescence, 16 min; stronger effect = higher value; 1 = vehicle wells, 0 = NADH-free wells; activation factor at 20 µM; 0.005% of 190,000 active; AID 1229;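 active means diaphorase activity raised at least twofold by the compound at 20 µM; inactive means activation factor below 2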
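Test system: Clostridium kluyveri diaphorase, purified enzyme. Buffer or medium: 50 mM HEPES pH 7.4 buffer plus MgCl2 and Tween 20. Also added: 0.114 mM NADH and 0.1 mM resazurin, final amounts. Dosing: compound 20 µM once, DMSO 1%. Schedule: 16 min enzyme reaction, ambient temperature. Detection: fluorescence of resorufin, 544 nm excitation, 590 nm emission.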
Diaph inh CS: inhibits diaphorase or chemically oxidizes, flagging diaphorase assay artifacts | 0.69% of 190,000 active | diaphorase resazurin-to-resorufin fluorescence, NADH, 16 min; bacterial (C. kluyveri) enzyme, not human | inhibition, % at 20 µM;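 active means primary screen inhibition at 20 µM above a set limit, cut at about 50% in these data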
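System: Diaphorase enzyme from Clostridium kluyveri | Amount: Enzyme working solution with 0.14 U/mL diaphorase | Benchmarks: No-NADH positive control and DMSO neutral control | Signal: Fluorescence of resorufin formed from resazurin, Ex 544/Em 590 nm | Schedule: 16-min room-temperature incubation before reading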
DTT redox prof: compounds producing H2O2 with reducing agent – biochemical, NIH compound library profiling, artefact control for MLSCN library redox annotation, primary screen. DTT-dependent redox cycling H2O2, phenol red/HRP absorbance; 100% = 100 µM peroxide control, 0% = buffer. activation, % at 10 µM. 0.03% of 200,000 active. AID 878;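 active means activation of at least 50% relative to the plate's high and low controls in the primary single-dose screen; inactive means activation below 50%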;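 further: compound incubated with DTT at 0.8 mM final as the reducing agent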
PfGluPho inh: PfG6PD (Plasmodium falciparum) enzyme inhibition; PfGluPho enzyme, NADPH resazurin-diaphorase fluorescence; inhibition, % at 20 µM; 0.78% of 350,000 active;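 active means inhibition reaching at least a set limit at 20 µM in the primary screen, cut at about 59% in these data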
Large screens that a line does not name were inactive. Unless noted, no stated cut-off is given here; in the data, active means inhibition above about 50%; inactive means the rest.

O=C(NCCCc1nc2ccccc2[nH]1)c1cccs1	none
Cc1ccc(N(CC(=O)NC(C)(C)C)C(=O)CCC(=O)Nc2ccccn2)cc1	none (no result: Lmaj promast, G6PDH counter, Diaphorase act, Diaph inh CS, DTT redox prof)
COc1ccc(COc2cc(-c3cccc(OC)c3)nc3ccc(NC(=O)c4ccc(N(C)C)cc4)cc23)cc1	Lmaj promast 84
CCC(C)NCC(O)(c1ccc(Cl)cc1)c1ccc(Cl)cc1 (stereo not drawn)	none
S=C(NCCCN1CCOCC1)Nc1ccc(Cl)cc1Cl	Lmaj promast 99.2
O=C(C1CCCN(c2ncnc3c2nc2n3CCCCC2)C1)N1CCN(c2ccccc2F)CC1 (stereo not drawn)	none (no result: Lmaj promast, G6PDH counter, Diaphorase act, Diaph inh CS, DTT redox prof)
Cc1cccc(NS(=O)(=O)c2ccc3nc(-c4ccccc4)[nH]c3c2)c1C	Lmaj promast 59
COc1ccc(S(=O)(=O)c2c(N)n(Cc3ccco3)c3nc4ccccc4nc23)cc1	Lmaj promast 72.2
CC1(C)CC(=O)C2=C(C1)N1C(=C(C#N)C2c2ccc(Cl)cc2)N=C(N)c2ccccc21 (stereo not drawn)	Lmaj promast 66
COc1ccc(CCNC(=O)c2cc(-c3ccc(C)c(C)c3O)n[nH]2)cc1OC	Lmaj promast 93
O=C(c1coc2ccccc2c1=O)N1CCN(c2cccc(C(F)(F)F)c2)CC1	none
O=C(Nc1ncc(S(=O)(=O)c2ccc([N+](=O)[O-])cc2)s1)c1ccc2ccccc2c1	Lmaj promast 99
COc1ccc(N(C(=O)Cc2cccs2)C(C(=O)NC2CCCCC2)c2cccn2C)cc1OC (stereo not drawn)	none
CN(C1CCCCC1)S(=O)(=O)c1ccc(S(=O)(=O)N2CCCC2)cc1	none
CN1CCN(CCC(=O)Nc2ccc(OCc3ccccc3)cc2)CC1	Lmaj promast 82
C=C1/C=C(\C)C(C)(O)CC(O)CC(=O)C(O)C(O)C(C)CC(C)OC(=O)/C(C)=C/CC/C=C/C(OC)C(O)CC(C)C1 (stereo not drawn)	none (no result: Lmaj promast, G6PDH counter, Diaphorase act, Diaph inh CS, DTT redox prof)
COc1cccc(OC)c1OCCNCCO	none
Cc1cc(OCC(=O)Nc2ccc(S(=O)(=O)NC3=NCCCCC3)cc2)c(C(C)C)cc1Cl	Lmaj promast 70.6
CCCCN(CC)CCCNC(=O)c1cn(-c2ccc(OC)cc2)c(=O)c2ccccc12	none (no result: Lmaj promast, G6PDH counter, Diaphorase act, Diaph inh CS, DTT redox prof)
CCn1cc(C(=O)N=c2sc3ccccc3n2C)c(=O)c2ccc(C)nc21	Lmaj promast 89 (no result: G6PDH counter, Diaphorase act, Diaph inh CS, PfGluPho inh)
Cc1ccc(SCC(=O)N2N=CCC2c2ccccc2)cc1 (stereo not drawn)	Lmaj promast 84.4
CCCOc1ccc(N2C(=O)CC(N(CCOC34CC5CC(CC(C5)C3)C4)C(C)=O)C2=O)cc1 (stereo not drawn)	none
O=C(O)CCSc1nnc(SCC(=O)NCC(F)(F)F)s1	Lmaj promast 63
COc1cccc(C(=O)C2CCCN(Cc3cccn3-c3cccnc3)C2)c1 (stereo not drawn)	Lmaj promast 88.7
Cc1ccc(CC2SC(=Nc3ccccc3)N(c3ccccc3)C2=O)cc1 (stereo not drawn)	Lmaj promast 53.0
Cc1ccc(S(=O)(=O)N(CC(=O)c2ccc(Cl)cc2)C(=O)N2CCN(C)CC2)cc1	none (no result: Lmaj promast, G6PDH counter, Diaphorase act, Diaph inh CS, DTT redox prof)
Cc1occc1C(=O)N/N=C/C1=C(N2CCOCC2)C(=C/c2ccc(Cl)cc2Cl)/CC1	none (no result: Lmaj promast, G6PDH counter, Diaphorase act, Diaph inh CS, DTT redox prof)
COC(=O)c1cc(=O)nc2sc(-c3ccc(F)cc3)nn12	PfGluPho inh 59
CCCOc1ccc(C(=O)Nc2nc(C)c(Cc3ccc4c(c3)OCO4)s2)cc1	Lmaj promast 64
CCN(CC)CC(O)COc1ccccc1C(=O)CCc1ccccc1 (stereo not drawn)	Lmaj promast 94.8
CC(=O)OC1CCC2(C)C(COc3ccc4ccc(=O)oc4c3)C(C)(O)CCC2C1(C)C (stereo not drawn)	Lmaj promast 99
CCn1c(N)c(C(=O)NCc2cccnc2)sc1=S	none
O=CNC1c2ccccc2CCc2ccccc21	none (no result: Lmaj promast, G6PDH counter, Diaphorase act, Diaph inh CS, DTT redox prof)
CC(C)N(C(=O)c1sc2cc([N+](=O)[O-])ccc2c1Cl)C(C)C	Lmaj promast 97.2
CCOC(=O)C(=O)c1csc(NC(=O)COc2ccc(N(C)S(=O)(=O)c3ccc(F)cc3)cc2)n1	none
CN(C)S(=O)(=O)c1ccc(C(=O)Nc2nnc(SCc3ccccc3)s2)cc1	none
CC(C)N1CCN(Cc2ccc3c(c2)Cc2ccccc2-3)CC1CCO (stereo not drawn)	Lmaj promast 85 (no result: Diaphorase act, Diaph inh CS)
O=C(CCC1CCCN(C(=O)c2cc(F)ccc2F)C1)N1CCN(c2ccccn2)CC1 (stereo not drawn)	none (no result: Lmaj promast, G6PDH counter, Diaphorase act, Diaph inh CS, DTT redox prof)
C=CCN1C(=O)/C(=C/c2ccc(OC(C)=O)c(OCC)c2[N+](=O)[O-])SC1=S	Lmaj promast 91.4
COC(=O)c1cc(S(=O)(=O)NC2CCCCC2)cn1C	none (no result: Lmaj promast, G6PDH counter, Diaphorase act, Diaph inh CS, DTT redox prof)
CN1CCN(S(=O)(=O)c2ccc(N3CCc4ccccc4C3)nc2)CC1	Lmaj promast 94
OC1COC(c2ccccc2)OC1C1OC(c2ccccc2)OCC1O (stereo not drawn)	none (no result: Lmaj promast, G6PDH counter, Diaphorase act, Diaph inh CS, DTT redox prof)
Cc1cc(C)n(/N=C/c2cc([N+](=O)[O-])ccc2O)c(=O)c1	none
O=S(=O)(Cc1ccccc1)N1CCN(C/C=C/c2ccccc2)CC1	Lmaj promast 71
Cn1c(N)c(C(=O)CSc2n[nH]c(-c3ccccc3)n2)c(=O)n(C)c1=O	none (no result: Lmaj promast, G6PDH counter, Diaphorase act, Diaph inh CS, DTT redox prof)
CC1CCN(CCCn2c(=S)[nH]c3c(sc4ccccc43)c2=O)CC1	Diaph inh CS 58.2
C=CCn1c(SCC(=O)NC2CCCC2)nc2c([nH]c3ccccc32)c1=O	none (no result: Lmaj promast, G6PDH counter, Diaphorase act, Diaph inh CS, DTT redox prof)
O=c1ccc2ccc(O)cc2o1	none (no result: Lmaj promast, G6PDH counter, Diaphorase act, Diaph inh CS, DTT redox prof)
COc1ccc(N(C(=O)c2ccccc2)S(=O)(=O)c2cccs2)cc1	none
CCCCn1c(SCC(=O)Nc2ccc3c(c2)CCC3)nc2ccccc2c1=O	Lmaj promast 69
COc1ccc(NC(NC(=O)c2ccc(OC)cc2)C(Cl)(Cl)Cl)cc1 (stereo not drawn)	none
Clc1ccc(-c2cn(-c3ccc(Cl)cc3)c3[n+]2CCCCC3)cc1	none (no result: Lmaj promast, G6PDH counter, Diaphorase act, Diaph inh CS, DTT redox prof)
Cc1cccc(CSCCNC(=O)c2ccc(CN3CCOCC3)cc2)c1	Lmaj promast 85.8
C=C(C(=O)c1ccccc1)C(c1ccccc1)C(C)C(=O)c1ccccc1 (stereo not drawn)	Lmaj promast 89
COc1ccc(C(=O)NC2CCCCCC2)cc1S(=O)(=O)N1CCCc2ccccc21	Lmaj promast 94
O=C(Nc1ccc(OC(F)(F)F)cc1)C1CCCN(S(=O)(=O)c2cnc[nH]2)C1 (stereo not drawn)	none (no result: Lmaj promast, G6PDH counter, Diaphorase act, Diaph inh CS, DTT redox prof)
CCCc1cc2c(cc1N(C)S(=O)(=O)c1ccccc1)OCO2	none (no result: Lmaj promast, G6PDH counter, Diaphorase act, Diaph inh CS, DTT redox prof)
O=C(CCl)Nc1ccc(Oc2cnc3ccccc3n2)cc1	Lmaj promast 66.1
CC(OC(=O)c1ccco1)C(=O)NCc1ccc2c(c1)OCO2 (stereo not drawn)	none (no result: Lmaj promast, G6PDH counter, Diaphorase act, Diaph inh CS, DTT redox prof)
CC(C)(C)OC(=O)CC[C@@H](C(=O)N1CCN(C(=O)OC(C)(C)C)CC1)n1cc(C(CO)NC(=O)OC(C)(C)C)nn1 (stereo partly drawn)	none
O=C(NCc1ccco1)C1Cc2ccccc2CN1S(=O)(=O)c1ccccc1F (stereo not drawn)	none (no result: G6PDH counter, Diaphorase act, Diaph inh CS)

Screening data as filed in PubChem.
